Experimental data published in ChEMBL document CHEMBL1152488, “Synthesis and evaluation of pyrido[1,2-a]pyrimidines as inhibitors of nitric oxide synthases” (Eur J Med Chem, 2009).

Biological target: T1, Nitric oxide synthase, inducible (Mus musculus, UniProt P29477)
T1 sequence (P29477 whole entry): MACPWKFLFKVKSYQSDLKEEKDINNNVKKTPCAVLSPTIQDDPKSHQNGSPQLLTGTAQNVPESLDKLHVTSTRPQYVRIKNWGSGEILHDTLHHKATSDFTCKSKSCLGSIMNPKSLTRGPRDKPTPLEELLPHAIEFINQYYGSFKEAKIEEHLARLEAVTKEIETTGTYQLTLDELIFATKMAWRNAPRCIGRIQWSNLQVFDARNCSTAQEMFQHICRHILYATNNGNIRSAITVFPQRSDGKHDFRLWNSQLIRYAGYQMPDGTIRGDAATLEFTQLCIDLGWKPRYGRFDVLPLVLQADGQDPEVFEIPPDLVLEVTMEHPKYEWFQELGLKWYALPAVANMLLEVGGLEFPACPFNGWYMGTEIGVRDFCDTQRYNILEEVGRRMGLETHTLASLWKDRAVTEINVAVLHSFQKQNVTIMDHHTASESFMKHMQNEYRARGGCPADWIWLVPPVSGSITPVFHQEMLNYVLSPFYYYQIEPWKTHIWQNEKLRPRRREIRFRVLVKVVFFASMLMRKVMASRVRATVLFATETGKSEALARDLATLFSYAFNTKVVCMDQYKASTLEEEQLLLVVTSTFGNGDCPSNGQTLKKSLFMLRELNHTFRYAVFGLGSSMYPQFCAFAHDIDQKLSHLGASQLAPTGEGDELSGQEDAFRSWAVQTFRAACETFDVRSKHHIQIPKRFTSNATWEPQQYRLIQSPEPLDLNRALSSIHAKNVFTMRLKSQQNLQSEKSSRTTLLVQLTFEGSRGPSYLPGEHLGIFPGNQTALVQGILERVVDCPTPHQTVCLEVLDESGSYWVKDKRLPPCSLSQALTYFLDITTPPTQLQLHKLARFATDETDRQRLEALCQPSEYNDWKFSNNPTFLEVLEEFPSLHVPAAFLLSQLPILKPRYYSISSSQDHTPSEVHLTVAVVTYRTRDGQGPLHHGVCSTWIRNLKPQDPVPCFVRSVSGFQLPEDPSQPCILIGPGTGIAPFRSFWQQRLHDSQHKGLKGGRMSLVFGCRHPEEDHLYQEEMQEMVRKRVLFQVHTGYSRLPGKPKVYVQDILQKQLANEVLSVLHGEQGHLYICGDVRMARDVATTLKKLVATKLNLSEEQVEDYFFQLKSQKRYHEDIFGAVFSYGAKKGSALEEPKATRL
Test: Inhibition of mouse recombinant iNOS expressed in Escherichia coli assessed as NADPH consumption after 2 mins by spectrophotometry
In short: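 Murine iNOS from E. coli (15–50 nM final) in 50 mM Hepes pH 7.4 with 5 mM DTT, 100 µM CaCl2, 200 µM NADPH, 10 µM H4B, 100 µM L-arginine and 100 µM compound. Cofactors and compound preincubated 2 min at 37 °C, enzyme added, and A340 followed for 3 min (ε 6.2 mM-1 cm-1). Given as % of 1% DMSO control NADPH oxidase rate.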

- IC50: 11 µM
Compound: CC1=CC2=NCC(C(=O)c3ccc(-c4ccc(C#N)cc4)cc3)CN2C=C1.Cl (stereo unspecified)
